Assay results from ChEMBL document CHEMBL1143159, “Indole-2-amide based biochemical antagonist of Dishevelled PDZ domain interaction down-regulates Dishevelled-driven Tcf transcriptional activity” (Bioorg Med Chem Lett, 2008).
Activity calls are given as the source filed them. The rule behind the calls is not given here.

Assays:
[1] = target: T1, Segment polarity protein dishevelled homolog DVL-3 (Homo sapiens, UniProt Q92997); experiment: Antagonist activity at human Dvl3 assessed as inhibition of interaction between Dvl3 PDZ domain and […] by alphaScreen assay; assay type: functional
T1 sequence (Q92997 whole entry): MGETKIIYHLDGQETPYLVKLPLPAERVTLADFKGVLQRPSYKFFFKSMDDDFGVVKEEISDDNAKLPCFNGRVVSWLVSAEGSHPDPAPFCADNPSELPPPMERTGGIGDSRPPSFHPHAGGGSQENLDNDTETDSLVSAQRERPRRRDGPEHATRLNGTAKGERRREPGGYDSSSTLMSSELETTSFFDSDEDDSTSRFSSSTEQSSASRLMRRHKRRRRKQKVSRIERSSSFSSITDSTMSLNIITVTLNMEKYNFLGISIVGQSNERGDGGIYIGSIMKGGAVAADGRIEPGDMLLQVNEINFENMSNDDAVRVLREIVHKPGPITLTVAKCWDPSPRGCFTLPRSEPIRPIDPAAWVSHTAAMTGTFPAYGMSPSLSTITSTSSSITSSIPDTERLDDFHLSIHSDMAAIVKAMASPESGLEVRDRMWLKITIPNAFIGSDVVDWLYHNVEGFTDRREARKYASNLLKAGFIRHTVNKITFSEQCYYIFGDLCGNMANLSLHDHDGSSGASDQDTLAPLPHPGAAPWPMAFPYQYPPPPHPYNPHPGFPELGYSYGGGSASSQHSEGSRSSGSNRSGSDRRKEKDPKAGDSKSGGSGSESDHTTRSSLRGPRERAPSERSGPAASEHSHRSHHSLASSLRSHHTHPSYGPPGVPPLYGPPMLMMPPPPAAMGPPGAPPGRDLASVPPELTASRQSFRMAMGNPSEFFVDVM
Procedure, shortened: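 Competitive AlphaScreen energy-transfer assay for binding of the Dvl PDZ domain to the Fz7 PDZ-binding region. IC50 fitted from binding curves, each the mean of three independent experiments.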

HepG2 [2] = experiment: Induction of apoptosis in human HepG2 cells assessed as caspase 3 activation at 100 uM after 2 days; assay type: functional, cell-based
Procedure, shortened: (§1)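 HepG2 hepatocellular carcinoma, Rh30 rhabdomyosarcoma and hTERT-immortalized BJ foreskin fibroblast cells were exposed to compound at 100 μM for 2 days. Caspase-3/7 activity was then read with Caspase3/7-Glo reagent and expressed as a proportion of the DMSO control (set to 1), as the mean of three independent experiments.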

HepG2 [3] = experiment: Induction of apoptosis in human HepG2 cells assessed as caspase 7 activation at 100 uM after 2 days; assay type: functional, cell-based; procedure, shortened: as §1
SJRH30 [4] = experiment: Induction of apoptosis in human Rh30 cells assessed as caspase 3 activation at 100 uM after 2 days; assay type: functional, cell-based; procedure, shortened: as §1
SJRH30 [5] = experiment: Induction of apoptosis in human Rh30 cells assessed as caspase 7 activation at 100 uM after 2 days; assay type: functional, cell-based; procedure, shortened: as §1
BJ [6] = experiment: Induction of apoptosis in human BJ cells assessed as caspase 3 activation at 100 uM after 2 days; assay type: functional, cell-based; procedure, shortened: as §1
BJ [7] = experiment: Induction of apoptosis in human BJ cells assessed as caspase 7 activation at 100 uM after 2 days; assay type: functional, cell-based; procedure, shortened: as §1
[8] = target: T2, Segment polarity protein dishevelled homolog DVL-1 (Homo sapiens, UniProt O14640); experiment: Antagonist activity at human Dvl1 assessed as inhibition of interaction between Dvl1 PDZ domain and […] by alphaScreen assay; assay type: functional
T2 sequence (O14640 whole entry): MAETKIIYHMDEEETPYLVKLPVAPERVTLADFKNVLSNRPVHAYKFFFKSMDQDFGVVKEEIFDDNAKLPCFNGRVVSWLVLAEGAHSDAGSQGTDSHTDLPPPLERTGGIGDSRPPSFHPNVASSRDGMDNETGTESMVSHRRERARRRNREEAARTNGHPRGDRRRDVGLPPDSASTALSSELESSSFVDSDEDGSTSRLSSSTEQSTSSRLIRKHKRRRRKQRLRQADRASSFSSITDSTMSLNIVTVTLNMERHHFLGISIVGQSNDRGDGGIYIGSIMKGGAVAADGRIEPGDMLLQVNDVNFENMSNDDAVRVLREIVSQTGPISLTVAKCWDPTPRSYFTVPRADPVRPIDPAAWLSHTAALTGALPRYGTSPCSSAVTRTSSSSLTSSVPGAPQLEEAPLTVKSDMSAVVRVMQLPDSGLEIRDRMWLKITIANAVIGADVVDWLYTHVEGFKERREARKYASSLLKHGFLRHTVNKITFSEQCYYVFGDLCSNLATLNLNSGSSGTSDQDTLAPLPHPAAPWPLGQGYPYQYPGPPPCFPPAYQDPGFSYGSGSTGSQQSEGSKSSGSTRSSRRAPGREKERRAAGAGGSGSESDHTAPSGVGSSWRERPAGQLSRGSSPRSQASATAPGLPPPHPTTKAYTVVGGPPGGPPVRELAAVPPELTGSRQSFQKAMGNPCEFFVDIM

`Cc1cc2[nH]c(C(=O)NCc3ccccc3)c(CCc3ccccc3)c2cc1C(=O)O` was tested, and the IC50 [1] was 291 µM, the Activity (HepG2 [2]) was “Active” and the Activity (HepG2 [3]) was “Active”. For the same molecule, the Activity (SJRH30 [4]) was “Active”, the Activity (SJRH30 [5]) was “Active” and the Activity (BJ [6]) was “inactive”. For the same molecule, the Activity (BJ [7]) was “inactive”.
`Cc1cc2[nH]c(C(=O)NCC3CCCCC3)c(CCc3ccccc3)c2cc1C(=O)O` was tested, and the IC50 [1] was 309 µM.
`COC(=O)c1cc2c(CCc3ccccc3)c(C(=O)NC3CCCCC3)[nH]c2cc1C` gave an IC50 [1] of 57 µM.
For `Cc1cc2[nH]c(C(=O)NC(C)(C)C)c(CCc3ccccc3)c2cc1C(=O)O`, the IC50 [8] was over 500 µM and the IC50 [1] was over 500 µM.
With `Cc1cc2[nH]c(C(=O)NCC3CC3)c(CCc3ccccc3)c2cc1C(=O)O` the IC50 [8] was over 500 µM and the IC50 [1] was over 500 µM.
In the case of `Cc1cc2[nH]c(C(=O)NC3CCCCC3)c(CCc3ccccc3)c2cc1C(=O)O`, the IC50 [1] is reported as 23 µM, the Activity (HepG2 [2]) is reported as “Active” and the Activity (HepG2 [3]) is reported as “Active”. The Activity (SJRH30 [4]) was “Active”, the Activity (SJRH30 [5]) was “Active” and the Activity (BJ [6]) was “inactive”. The Activity (BJ [7]) was “inactive”.
For `CCC(C)CNC(=O)c1[nH]c2cc(C)c(C(=O)O)cc2c1CCc1ccccc1` (stereo not drawn), the IC50 [1] was 160 µM, the Activity (HepG2 [2]) was “Active” and the Activity (HepG2 [3]) was “Active”. For the same molecule, the Activity (SJRH30 [4]) was “Active”, the Activity (SJRH30 [5]) was “Active” and the Activity (BJ [6]) was “inactive”. The Activity (BJ [7]) was “inactive”.
With `Cc1cc2c(cc1C(=O)O)c(CCc1ccccc1)c(C(=O)NC1CCCCC1)n2C` the IC50 [1] was 92 µM, the Activity (HepG2 [2]) was “Active” and the Activity (HepG2 [3]) was “Active”. The Activity (SJRH30 [4]) was “Active”, the Activity (SJRH30 [5]) was “Active” and the Activity (BJ [6]) was “inactive”. The Activity (BJ [7]) was “inactive”.
With `CCCNC(=O)c1[nH]c2cc(C)c(C(=O)O)cc2c1CCc1ccccc1` the IC50 [8] was over 500 µM and the IC50 [1] was over 500 µM.
In the case of `Cc1cc2[nH]c(C(=O)NCCC(=O)O)c(CCc3ccccc3)c2cc1C(=O)O`, the IC50 [8] is reported as over 500 µM and the IC50 [1] is reported as over 500 µM.
